We go through twelve molecules from ChEMBL document CHEMBL3627629 (Bioorg Med Chem Lett, 2015).

Bounds are passed on as bounds.

Holding throughout (type): cell-based
For assay [1], the target named is T1, Muscarinic acetylcholine receptor M5 (Homo sapiens, UniProt P08912).
T1 sequence (P08912 whole entry): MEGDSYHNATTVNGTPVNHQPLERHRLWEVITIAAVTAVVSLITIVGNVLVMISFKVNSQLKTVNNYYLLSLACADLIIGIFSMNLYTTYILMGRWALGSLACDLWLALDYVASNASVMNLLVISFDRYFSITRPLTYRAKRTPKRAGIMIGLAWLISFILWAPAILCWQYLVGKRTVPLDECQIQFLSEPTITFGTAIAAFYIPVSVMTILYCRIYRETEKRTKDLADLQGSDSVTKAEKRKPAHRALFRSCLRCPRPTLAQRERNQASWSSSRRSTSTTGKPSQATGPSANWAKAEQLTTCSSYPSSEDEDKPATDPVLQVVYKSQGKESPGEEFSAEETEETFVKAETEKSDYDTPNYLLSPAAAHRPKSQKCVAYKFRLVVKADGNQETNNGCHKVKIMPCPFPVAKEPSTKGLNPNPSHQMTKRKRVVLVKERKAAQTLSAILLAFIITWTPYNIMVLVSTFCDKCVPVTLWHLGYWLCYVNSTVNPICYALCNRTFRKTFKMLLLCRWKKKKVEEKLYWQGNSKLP
The experiment in a line: Displacement of [3H]NMS from human muscarinic M5 receptor expressed in CHO cells after 2 hrs by liquid scintillation spectrometry analysis. An outline of the steps: (§1)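 Membranes from CHO cells stably expressing recombinant human receptor: 10 µg protein/well for M1 and M5, 3 µg for M3. Incubated with 0.3 nM [3H]NMS and 1 nM–100 µM analog in 50 mM Tris-HCl pH 7.4, 2 h at 25 °C. Nonspecific binding defined with 1 µM atropine. GF/B filtration, washed three times. Ki from IC50 by Cheng-Prusoff. Three independent experiments in duplicate, mean ± SEM.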

Assay [2] deals with Muscarinic acetylcholine receptor M3 (Homo sapiens, UniProt P20309). The experiment in a line: Displacement of [3H]NMS from human muscarinic M3 receptor expressed in CHO cells after 2 hrs by liquid scintillation spectrometry analysis. Put shortly:
as §1
Background: In a radioligand displacement assay an active substance lowers the binding of a labelled ligand.

In assay [3] the target is T2, Muscarinic acetylcholine receptor M1 (Homo sapiens, UniProt P11229).
T2 sequence (P11229 whole entry): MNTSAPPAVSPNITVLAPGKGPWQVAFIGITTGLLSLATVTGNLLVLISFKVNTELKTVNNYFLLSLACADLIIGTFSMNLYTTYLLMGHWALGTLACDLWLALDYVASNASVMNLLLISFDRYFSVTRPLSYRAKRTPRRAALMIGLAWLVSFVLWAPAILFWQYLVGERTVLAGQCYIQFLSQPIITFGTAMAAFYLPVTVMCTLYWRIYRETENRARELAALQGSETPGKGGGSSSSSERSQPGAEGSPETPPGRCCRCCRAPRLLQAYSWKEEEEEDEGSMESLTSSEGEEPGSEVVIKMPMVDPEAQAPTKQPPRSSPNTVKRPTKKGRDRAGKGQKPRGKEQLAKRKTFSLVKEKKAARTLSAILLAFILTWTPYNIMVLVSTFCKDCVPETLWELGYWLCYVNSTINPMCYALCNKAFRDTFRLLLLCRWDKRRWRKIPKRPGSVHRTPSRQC
The experiment in a line: Displacement of [3H]NMS from human muscarinic M1 receptor expressed in CHO cells after 2 hrs by liquid scintillation spectrometry analysis. An outline of the steps: as §1

Chain of Muscarinic acetylcholine receptor M3 (P20309 whole entry): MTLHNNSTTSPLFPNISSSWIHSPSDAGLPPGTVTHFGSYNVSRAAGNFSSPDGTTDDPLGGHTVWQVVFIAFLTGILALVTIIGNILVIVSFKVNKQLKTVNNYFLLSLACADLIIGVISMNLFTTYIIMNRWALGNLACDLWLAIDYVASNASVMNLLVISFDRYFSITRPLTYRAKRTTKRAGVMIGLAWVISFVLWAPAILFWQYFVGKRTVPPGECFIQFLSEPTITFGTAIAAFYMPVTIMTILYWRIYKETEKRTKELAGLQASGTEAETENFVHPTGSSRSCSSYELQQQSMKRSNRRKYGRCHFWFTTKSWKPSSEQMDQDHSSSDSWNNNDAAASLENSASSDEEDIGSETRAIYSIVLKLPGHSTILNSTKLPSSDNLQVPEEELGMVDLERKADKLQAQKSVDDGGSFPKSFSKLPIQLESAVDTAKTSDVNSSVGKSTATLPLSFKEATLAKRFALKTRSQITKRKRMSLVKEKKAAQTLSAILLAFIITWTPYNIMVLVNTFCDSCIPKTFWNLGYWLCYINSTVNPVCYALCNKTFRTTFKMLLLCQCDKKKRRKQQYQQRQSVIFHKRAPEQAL

As to `COc1ccc(CCC(=O)NCC2(c3ccccc3)CCN(C)CC2)cc1`, the figures for the inhibition constant Ki in assay [1], in assay [2] and in assay [3] were 1.81 µM, 1.54 µM and 3.44 µM, respectively.
`COc1ccc(CCOC(=O)C2(c3ccccc3)CCN(C)CC2)cc1`: the results for the Ki in assay [1], in assay [2] and in assay [3] were 0.87 µM, 0.64 µM and 1.2 µM, respectively.
The matching figures for `COc1ccc(CCOC(=O)NCC2(c3ccccc3)CCN(C)CC2)cc1`: 2.05 µM, 2.3 µM and 2.91 µM.
The matching figures for `COc1ccc(CCNC(=O)NCC2(c3ccccc3)CCN(C)CC2)cc1`: 4.3 µM, 3.55 µM and 5.4 µM.
On to `COc1ccc(CCNC(=O)OCC2(c3ccccc3)CCN(C)CC2)cc1OC`, for which the Ki came to 5.41 µM in assay [1], 4.03 µM in assay [2] and 5.09 µM in assay [3].
Regarding `COc1ccc(CCNC(=O)C2(c3ccccc3)CCN(C)CC2)cc1OC`, the Ki was more than 30 µM in assay [1], more than 10 µM in assay [2] and more than 30 µM in assay [3].
In the case of `COc1ccc(CCNC(=O)C2(c3ccccc3)CCN(C)CC2)cc1`, the figures for the Ki in assay [1], in assay [2] and in assay [3] were 6.97 µM, 3.29 µM and more than 10 µM, respectively.
In the case of `COc1ccc(CCC(=O)OCC2(c3ccccc3)CCN(C)CC2)cc1OC`, the Ki in assay [1] came out at 2.14 µM; in assay [2], 4.6 µM; in assay [3] it was 3.63 µM.
Take `COc1ccc(CCOC(=O)C2(c3ccccc3)CCN(C)CC2)cc1OC`: the Ki in assay [1] turned out to be 6.95 µM; in assay [2], 5.26 µM; in assay [3], 10.8 µM.
As to `COc1ccc(CCNC(=O)NCC2(c3ccccc3)CCN(C)CC2)cc1OC`, the Ki in assay [1], in assay [2] and in assay [3] was more than 10 µM throughout.
As for `COc1ccc(CCC(=O)OCC2(c3ccccc3)CCN(C)CC2)cc1`, the Ki in assay [1] stood at 0.38 µM; in assay [2], 0.37 µM; in assay [3], 0.67 µM.
For the molecule `COc1ccc(CCC(=O)NCC2(c3ccccc3)CCN(C)CC2)cc1OC`, the inhibitory constant (Ki) was more than 10 µM in assay [1], more than 30 µM in assay [2] and more than 10 µM in assay [3].

What is called Ki is a dissociation constant, usually derived from enzyme kinetics or from competition with a known ligand. High values mean a looser hold on the target, low ones a stronger hold on the target.
